Here are results for three compounds from ChEMBL document CHEMBL4196166 (J Med Chem, 2018).

Active and inactive are the calls of the source. The rule behind the calls is not given here. Some results are limits rather than exact numbers.

The target of data set [1] is T1, Epithelial sodium channel subunit beta (Homo sapiens, UniProt P51168).
T1 sequence (P51168 whole entry): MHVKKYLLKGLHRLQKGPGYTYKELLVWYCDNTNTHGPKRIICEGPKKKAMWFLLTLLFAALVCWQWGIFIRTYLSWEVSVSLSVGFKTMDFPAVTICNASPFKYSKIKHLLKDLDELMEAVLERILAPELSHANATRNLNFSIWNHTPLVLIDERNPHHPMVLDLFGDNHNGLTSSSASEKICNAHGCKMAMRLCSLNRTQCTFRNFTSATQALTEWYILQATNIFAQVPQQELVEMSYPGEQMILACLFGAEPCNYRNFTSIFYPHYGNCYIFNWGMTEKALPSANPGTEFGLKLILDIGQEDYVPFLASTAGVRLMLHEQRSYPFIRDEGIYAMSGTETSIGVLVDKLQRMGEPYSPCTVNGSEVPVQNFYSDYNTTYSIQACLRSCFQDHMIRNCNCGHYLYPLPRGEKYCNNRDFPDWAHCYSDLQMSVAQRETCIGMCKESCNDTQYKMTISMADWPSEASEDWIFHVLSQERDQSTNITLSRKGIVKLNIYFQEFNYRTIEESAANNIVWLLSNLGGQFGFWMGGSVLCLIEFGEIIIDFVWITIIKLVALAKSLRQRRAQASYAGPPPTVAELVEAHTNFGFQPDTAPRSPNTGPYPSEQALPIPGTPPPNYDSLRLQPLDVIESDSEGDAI
As to the kind of experiment: Inhibition of S-3969-stimulated recombinant human ENaC beta subunit expressed in HEK293 cells at 10 uM preincubated for 5 mins followed by S-3969 stimulation by FLIPR assay. In kind it is cell-based. The note with it: hek293, 10 µM. The method in brief:
(§1)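 HEK-293 cells transfected with human ENaC α, β and γ cDNA together, plated at 20 000 cells/well, incubated overnight at 37 °C. Loaded with membrane-potential red dye for 30 min at 37 °C. Compound preincubated 5 min in HEPES-buffered salt solution (pH 7.4, 0.3% DMSO), then stimulated with 1 µM S-3969, read on FLIPR. Signal normalized to agonist alone (100%) and agonist plus 30 µM benzamil (0%). n = 4 wells.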

The target of data set [2] is T2, Epithelial sodium channel subunit gamma (Homo sapiens, UniProt P51170).
T2 sequence (P51170 whole entry): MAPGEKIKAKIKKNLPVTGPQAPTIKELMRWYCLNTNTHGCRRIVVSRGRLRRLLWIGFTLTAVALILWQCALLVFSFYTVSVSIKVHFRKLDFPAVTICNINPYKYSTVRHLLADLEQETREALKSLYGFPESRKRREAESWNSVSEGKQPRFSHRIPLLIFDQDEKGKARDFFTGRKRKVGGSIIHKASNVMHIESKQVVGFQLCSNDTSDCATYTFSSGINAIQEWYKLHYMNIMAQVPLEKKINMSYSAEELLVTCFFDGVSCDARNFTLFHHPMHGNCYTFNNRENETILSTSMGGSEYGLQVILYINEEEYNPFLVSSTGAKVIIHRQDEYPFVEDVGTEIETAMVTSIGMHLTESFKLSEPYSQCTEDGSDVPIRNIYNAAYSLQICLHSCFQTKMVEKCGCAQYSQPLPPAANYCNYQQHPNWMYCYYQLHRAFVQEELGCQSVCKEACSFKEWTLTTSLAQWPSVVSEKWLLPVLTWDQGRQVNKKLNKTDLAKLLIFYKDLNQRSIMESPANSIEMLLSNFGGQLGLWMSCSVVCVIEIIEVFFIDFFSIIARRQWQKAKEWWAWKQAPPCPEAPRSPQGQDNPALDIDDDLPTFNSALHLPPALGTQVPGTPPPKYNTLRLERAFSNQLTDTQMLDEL
As to the kind of experiment: Inhibition of S-3969-stimulated recombinant human ENaC gamma subunit expressed in HEK293 cells at 10 uM preincubated for 5 mins followed by S-3969 stimulation by FLIPR assay. The data set is classed as cell-based. To be noted: hek293, 10 µM. The method in brief: as §1

The next data set concerns MDA-MB-231. As to the kind of experiment: Cytotoxicity against human MDA-MB-231 cells assessed as reduction in cell viability after 48 hrs by CellTiter 96 Aqueous One solution cell proliferation assay. The data set is classed as functional, cell-based. The note with it: MDA-MB-231, 48 h. The essentials:
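Cells grown in DMEM high glucose with 10% heat-inactivated FCS, seeded at 5000/well and left 18 h. Compounds added at 1 nM–100 µM final (0.2% vehicle), n = 4 wells per concentration, with colour blanks. After 48 h, MTS reagent added for 2 h and A490 read. IC50 from a variable-slope sigmoidal fit.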

Another data set deals with Trypsin (Homo sapiens, UniProt P07477+P07478+P35030). In words: Inhibition of trypsin (unknown origin) using chromogenic H-D-Ile-L-Pro-L-Arg-p-nitoraniline as substrate by […]. The data set is classed as protein assay.
In data set [3] the test system is Homo sapiens. As to the kind of experiment: Antitumor activity against human AsPC1 cells xenografted in BALB/c nu/nu mouse co-implanted with human PSC assessed as reduction in tumor volume at 10 mg/kg/day, ip measured after 28 days post first dose. The data set is classed as functional, organism-based. The method in brief: (§2)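 Orthotopic AsPC-1 plus human stellate cell co-implant (1×10^6 each) in the pancreatic tail of female nude BALB/c nu/nu mice. From day 7, dosed for 4 weeks (n = 4/group) with 10 mg/kg/day ip in acetate pH 5.5/DMSO/Kolliphor vehicle, or gemcitabine 75 mg/kg gavage twice weekly. Tumors resected at 4 weeks after first injection and measured with calipers by two observers. Volume = 1/2(length×breadth×width). Mean ± SEM.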
For orientation: In xenograft studies the graft and the host belong to different species.

Data set [4] deals with Homo sapiens. As to the kind of experiment: Antitumor activity against human PSC xenografted in BALB/c nu/nu mouse co-implanted with human AsPC1 cells assessed as reduction in tumor volume at 10 mg/kg/day, ip measured after 28 days post first dose. The data set is classed as functional, organism-based. The method in brief: as §2
The subject of the next data set is HT-1080. In words: Antimetastatic activity against luciferase-tagged human HT1080 cells xenografted in NOD.Cg-Prkdc-IL2rg<tm1Wjl>SzJAusb mouse assessed as inhibition of late-stage lung metastasis at 7.5 mg/kg/day, ip administered […] measured day 21. In kind it is functional. The note with it: HT-1080, ip. The essentials:
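2.5 × 10^5 luciferase-tagged HT-1080 cells in PBS given by lateral tail vein on day 0. Daily ip dosing at 7.5 mg/kg from day -1 to day 20 (vehicle 50 mM acetate pH 5.5, 7.5% DMSO, 0.75% Tween80). Lungs harvested at day 21, homogenized, and tumour burden measured by luciferase assay. n = 4–6; one-way ANOVA with Dunnett's test.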

The subject of data set [5] is Homo sapiens. In words: Antimetastatic activity against human PSC xenografted in BALB/c nu/nu mouse co-implanted with human AsPC1 cells assessed as reduction in metastasis lesions in liver at 10 mg/kg/day, ip measured after 28 days post first dose by microscopic analysis. The data set is classed as functional, organism-based. The method in brief: (§3)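 Female athymic BALB/c nu/nu mice, 6–8 weeks old. 1×10^6 AsPC-1 and 1×10^6 human pancreatic stellate cells in 50 µL PBS injected into the pancreatic tail. Treatment randomized on day 7 (n = 4/group) for 4 weeks: 10 mg/kg/day ip in 50 mM sodium acetate pH 5.5/10% DMSO/1% Kolliphor HS-15, or gemcitabine 75 mg/kg by oral gavage twice weekly, or vehicle. At kill, liver scored for visible macrometastases, fixed in formalin, and 4 µm sections stained with H&E. Chi-square test.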

A further data set concerns ASPC1. In words: Antimetastatic activity against human AsPC1 cells xenografted in BALB/c nu/nu mouse co-implanted with human PSC assessed as reduction in metastasis lesions in liver at 10 mg/kg/day, ip measured after 28 days post first dose by microscopic analysis. The data set is classed as functional, organism-based. The essentials:
as §3

What is called IC50 is the concentration that gives 50% inhibition. For `N=C(N)NC(=O)c1nc(Cl)c(N2CCCCCC2)nc1N` [N,N-HEXAMETHYLENEAMILORIDE], the “inhibition (INH)” value in [1] and in data set [2] was “Not Active” throughout. Also, the IC50 was 27.3 µM with MDA-MB-231 and above 10 µM against Trypsin.
What is called inhibition in vivo is the change of the read-out against control, counted positive when it falls. As for `N=C(N)NC(=O)c1nc(-c2cc3ccccc3o2)c(N2CCCCCC2)nc1N`, the outcome in the data set on Homo sapiens [3], in the data set with Homo sapiens [4], with Homo sapiens [5] and with ASPC1 was Active. The “inhibition (INH)” value in [1] and in data set [2] was “Not Active” in each case. Moreover, the inhibition in vivo at 7.5 mg/kg/day in the data set with HT-1080 amounted to 21%. Also, at Trypsin, the IC50 is above 10 µM.
`COc1ncc(-c2nc(C(=O)NC(=N)N)c(N)nc2N2CCCCCC2)cn1`: the outcome in the data set with Homo sapiens [3], in the data set on Homo sapiens [4], in the data set on Homo sapiens [5] and in the data set with ASPC1 was Active. Also, in the data set on HT-1080, the inhibition in vivo at 7.5 mg/kg/day was 33%. Moreover, in the data set with MDA-MB-231, the IC50 was above 100 µM.
